# hIAP block: blocks human intestinal alkaline phosphatase; P09923; purified IAP, CDP-Star luminescence, 30 min; inhibition, % at 10 µM; 330,000 compounds, 0.12% hits;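 active means inhibition reaching a set limit with compound at 10 µM in the primary screen, cut at about 35% in these data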;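 further: plate controls were DMSO wells with enzyme for no effect and no-enzyme buffer wells for full effect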
# Target sequence (P09923 whole entry, looked up): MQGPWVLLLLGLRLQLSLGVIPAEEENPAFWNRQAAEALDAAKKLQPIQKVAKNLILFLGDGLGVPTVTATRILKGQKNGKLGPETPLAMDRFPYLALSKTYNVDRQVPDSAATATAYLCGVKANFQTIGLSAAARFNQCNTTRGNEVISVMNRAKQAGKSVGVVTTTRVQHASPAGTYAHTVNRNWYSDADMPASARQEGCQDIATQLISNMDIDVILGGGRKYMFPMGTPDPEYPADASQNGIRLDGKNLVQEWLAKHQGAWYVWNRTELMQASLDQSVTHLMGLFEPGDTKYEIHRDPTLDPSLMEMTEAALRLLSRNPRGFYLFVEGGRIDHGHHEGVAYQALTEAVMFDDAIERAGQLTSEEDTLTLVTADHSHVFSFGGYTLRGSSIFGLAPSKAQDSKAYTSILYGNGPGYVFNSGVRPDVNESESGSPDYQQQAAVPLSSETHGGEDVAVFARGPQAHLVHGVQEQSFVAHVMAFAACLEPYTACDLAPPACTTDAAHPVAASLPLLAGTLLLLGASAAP
# hIAP activ: increases human intestinal alkaline phosphatase activity | 330,000 compounds, 0.16% hits | purified human IAP, CDP-Star luminescence, 30 min; stronger effect = higher value; 1 = vehicle-only enzyme, 0 = enzyme-free background | activation factor at 10 µM | P09923;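 active means activation factor of the enzyme at least 2-fold when tested at 20 µM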
# mIAP inh: mouse IAP inhibition. inhibition, % at 10 µM. 330,000 compounds, 0.2% hits. purified mouse IAP, CDP-Star luminescence, 30 min;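 active means inhibition of at least 40% at 10 µM in the primary screen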;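 further: plate controls were DMSO with enzyme for no effect and no enzyme wells for full effect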
# bIAP inh: intestinal alkaline phosphatase (bovine) inhibition; purified bovine IAP, CDP-star luminescence, 30 min; inhibition, % at 20 µM; 190,000 tested, under 10 active; AID 1019;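 active means over 50% inhibition of intestinal alkaline phosphatase at 20 µM in the single-dose screen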
#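 Assay system: bovine IAP enzyme; medium: DEA buffer 100 mM, pH 9.8, with MgCl2 1.0 mM, ZnCl2 0.02 mM; doses: 20 µM single dose; incubation: enzyme reaction for 30 min at room temperature; detection: CDP-star luminescence signal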
# bIAP act: increases bovine intestinal alkaline phosphatase activity; activation factor at 20 µM; purified bovine IAP, CDP-star luminescence, 30 min; stronger effect = higher value; fold of DMSO-control signal, blank-subtracted; 200,000 compounds, 0.17% hits; AID 1016;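 active means activation factor of 2 or more at 20 µM, a signal rise over negative controls twice the positive control's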
# mIAP act: mouse IAP activation; 330,000 compounds, 0.24% hits; muIAP, CDP-Star luminescence, 30 min; stronger effect = higher value; 1 = vehicle-only enzyme signal, 0 = enzyme-free wells; activation factor at 10 µM; AID 2805;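 active means activation factor of at least 2 at 20 µM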
#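 also added = chemiluminescent substrate CDP-Star | test system = mouse IAP enzyme | signal = chemiluminescence readout | compound = DMSO-dissolved test compounds | incubation = 30 min at room temperature | benchmarks = DMSO wells, no-enzyme wells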
# * = called active by the depositor; i = inactive; · = no result shown. Sampled rows, rich in hits. Any-hit rate of the full collection: about 0.79%.
SMILES,hIAP block,hIAP activ,mIAP inh,bIAP inh,bIAP act,mIAP act
O=C(Nc1ccc2ccccc2c1)c1cn(-c2ccccc2)nc1-c1cccs1,13,0.87,-114,-2,1,2.1*
COc1ccc(C2=NOC(Cn3nc(-c4ccccc4)cc3C(=O)NCc3cccs3)C2)cc1 (stereo unspecified),10,0.9,-187,·,·,2.9*
CN(Cc1ncc[nH]1)Cc1cn(-c2ccccc2)nc1-c1ccc2c(c1)OCO2,-14,1.1,-13,·,·,1.1
Cc1cc(=O)n2[nH]c(C(=O)O)nc2n1,-13,1.1,12,6,0.9,0.88
COc1ccc(C(=O)NNC(=S)NC(=O)/C=C/c2cccs2)cc1,-25,1.3,21,-9,1.1,0.79
CC1CCCN(C(=O)C2(NC(=O)Nc3cccc(F)c3)CCCCC2)C1 (stereo unspecified),-62,1.6,-213,-61,1.6,3.1*
CCCCCCc1ccc(N2C[C@H](Cc3ccccc3)[C@@H](CC(=O)NCc3ccc(OC)cc3)C2=O)cc1,14,0.85,-100,·,·,2
COc1ccc(N2CSC3=C(C#N)C(c4cccs4)CC(=O)N3C2)cc1 (stereo unspecified),24,0.76,44*,-10,1.1,0.56
Cc1ccc(Nc2[nH]c(=O)c3ccccc3c2C(=O)c2ccccc2)cc1,-8,1.1,7,·,·,0.93
CC1(C)CC(=O)C(N=Nc2cccc(F)c2C#N)=C(O)C1,18,0.82,4,·,·,0.96
CCCCn1c(N)c(N(CCOC)C(=O)c2ccc(N3CCCC3)c([N+](=O)[O-])c2)c(=O)[nH]c1=O,2,0.98,4,·,·,0.96
CCN(C(=O)CCS(=O)(=O)c1cccc2nonc12)c1ccc(C)c(C)c1,10,0.9,4,·,·,0.96
CCn1cc(CN2CCN(CCC(C)C)C(CCO)C2)c2ccccc21 (stereo unspecified),-16,1.2,8,·,·,0.92
COc1cccc(NC2=NC3(CCCCC3)N=C(N)N2)c1,-2,1,-54,-332,4.3*,1.5
O=C(Nc1ccccc1)Nc1cccc2ccccc12,-2,1,-189,·,·,2.9*
CCOc1ccc(NC(=O)CCc2c(C)nn(-c3ccc(N4CCCCC4)nn3)c2C)cc1,-14,1.1,3,·,·,0.97
CNc1nc2c(c(=O)[nH]c(=O)n2C)n1CCCc1ccccc1,-6,1.1,4,·,·,0.96
O=C1c2cccc3c(O)ccc(c23)C(=O)N1Cc1ccccc1,2,0.98,9,44,0.6,0.91
COc1ccc(CN2CCN(C3CCC3)CC2CCO)c(C)c1C (stereo unspecified),-36,1.4,5,·,·,0.95
Cc1oc(S(=O)(=O)N2CCCCC2)cc1NC(=O)Nc1ccc(Cl)cc1,-35,1.4,-156,·,·,2.6*
Cc1ccc(/C=C/C(=O)NC2=NCCS2)cc1,41*,0.59,-2,38,0.6,1
O=C(NCCc1c[nH]c2ccccc12)Nc1cccc2ccccc12,2,0.97,-132,22,0.8,2.3*
COc1cc(NC(=O)C(=O)NNC(=O)C2CCCCC2)c(OC)cc1Cl,-18,1.2,4,8,0.9,0.96
CNC[C@H]1Oc2ccc(NC(=O)Nc3ccc4c(c3)OCO4)cc2C(=O)N([C@H](C)CO)C[C@@H]1C,-4,1,-116,·,·,2.2*
S=C(NCCC(c1ccccc1)c1ccccc1)Nc1ccccc1Cl,6,0.94,-499,-66,1.7,6*
SMILES,hIAP block,hIAP activ,mIAP inh,bIAP inh,bIAP act,mIAP act
Cc1cc(/C=N/n2cnnc2)c(C)n1-c1ccc(Cl)cc1,-1,1,0,10,0.9,1
CCCCCCCCCCSc1n[nH]c(NC(C)=O)n1,-8,1.1,-114,-234,3.3*,2.1*
COc1ccc(/C(C)=N/Nc2ccc(C(=O)O)cc2)cc1OC,-107,2.1*,5,5,0.9,0.95
CC1CC(C)CN(S(=O)(=O)c2cccc(C(=O)OCCN3CCCC3=O)c2)C1 (stereo unspecified),10,0.9,-3,5,0.9,1
FC(F)(F)c1cccc(CNC(=S)Nc2ccccc2)c1,-8,1.1,-34,26,0.7,1.3
Cc1ccnc(Nc2nc(-c3ccc(O)c(O)c3)cs2)c1,-4,1,34,·,·,0.66
CC(NC(=O)CNC(=O)C1O[C@@H]2OC(C)(C)O[C@@H]2[C@H]2OC(C)(C)O[C@@H]12)C(=O)O (stereo partly specified),-8,1.1,3,-13,1.1,0.97
CC(=O)NC(=S)NNC(=O)CCc1ccccc1,-67,1.7,4,-118,2.2*,0.96
O=C(Nc1nc(-c2ccc(Cl)cc2)cs1)NC1CCCCC1,7,0.93,-269,4,1,3.7*
COc1ccccc1NS(=O)(=O)c1cccc(NC(=O)Nc2cccc(Cl)c2)c1,-6,1.1,-124,10,0.9,2.2*
Cc1cccc(NC2=NC3(CCCCC3)N=C(N)N2)c1C,5,0.95,-16,-167,2.7*,1.2
COc1ccc(NC(=O)c2ccc3nc(C)sc3c2)cc1,-13,1.1,1,·,·,0.99
N/C(=N\OC(=O)c1cccc2ccccc12)c1cccc([N+](=O)[O-])c1,5,0.95,-3,11,0.9,1
CCSc1nc2c(c(=O)[nH]c(=O)n2C)n1C/C=C(/C)Cl,5,0.95,6,10,0.9,0.94
Cc1c(CCOC(=O)C23CC4CC(CC(C)(C4)C2)C3)sc[n+]1CC(=O)c1ccccc1,16,0.84,43*,29,0.7,0.57
Cn1c(=O)[nH]c(=O)c2c1nc(N1CCCCCC1)n2CCSc1nc2ccccc2o1,0,1,-11,5,0.9,1.1
Cc1csc(NC(=O)Nc2cccc(Cl)c2)n1,-16,1.2,-18,-123,2.2*,1.2
COc1ccc(S(=O)(=O)N2CCCC(C(=O)Nc3cccc(C(C)=O)c3)C2)cc1 (stereo unspecified),-14,1.1,0,-148,2.5*,0.99
CSc1nnc(-c2ccco2)c(-c2ccco2)n1,4,0.96,46*,14,0.9,0.55
CCOCCCNC(=S)N1C2CCC1CC(NC(=O)Nc1ccc(C(=O)OCC)cc1)C2 (stereo unspecified),-38,1.4,-120,-38,1.4,2.2*
O=C(Nc1cccnc1)Nc1cc(Cl)cc(Cl)c1,-2,1,-146,-6,1.1,2.5*
O=C(COC(=O)CNC(=O)c1ccc(Cl)cc1Cl)NC1CCCCC1,-23,1.2,8,·,·,0.92
COc1ccc(C(=O)Nc2nc3ccccc3[nH]2)cc1OC,3,0.97,4,-122,2.2*,0.96

# Screening data as filed in PubChem.
